# Results gathered from unrelated publications.
# Each line is one published result; the experiments were not run side by side.
# Target: Phosphatidylinositol 4-phosphate 5-kinase type-1 alpha (PIP5K1A, Homo sapiens, UniProt Q99755)
SMILES,read-out,action,technique,concentration,endpoint,value
C1=C/COCc2cc(ccc2OCCN2CCCC2)Nc2nccc(n2)-c2cccc(c2)COC/1,binding,,,0.1 µM,remaining binding,20%
CC(C)S(=O)(=O)c1ccc2nccc(Nc3ccc4sc(C5CCCC5)nc4c3)c2c1,enzyme activity,inhibitor,,1 µM,activity vs control,104%
CCCCC(=O)Nc1ccc(-c2ccc3ncn(CCC)c(=O)c3c2)cn1,binding,,competition with immobilised ligand,0.5 µM,remaining binding,100%
C=CC(=O)N1CCC([C@@H]2CCNc3c(C(N)=O)c(-c4ccc(Oc5ccccc5)cc4)nn32)CC1,enzyme activity,inhibitor,,1 µM,inhibition,16%
CN1CCN(C(=O)c2ccc(NC(=O)Nc3ccc(N(C)c4ccnc(Nc5ccc(CS(C)(=O)=O)cc5)n4)cc3)cc2)CC1,binding,,,1 µM,remaining binding,9.3%
C[C@]1(O)CCCN(c2nc(Nc3ccc(S(=O)(=O)N[C@H]4CC[C@H](CN5CCN(c6ccc(C7CCC(=O)NC7=O)cc6F)CC5)CC4)cc3Cl)ncc2C(F)(F)F)C1 (stereo partly shown),binding,,competition with immobilised ligand,1 µM,remaining binding,93%
COc1ccc2[nH]c3c4[nH]c5ccc(OC)cc5c4c4c(c3c2c1)C(=O)NC4=O,binding,,,1 µM,remaining binding,100%
C[C@]1(O)CCCN(c2nc(Nc3ccc(S(=O)(=O)N[C@H]4CC[C@H](CN5CCN(c6ccc(C7CCC(=O)NC7=O)cc6F)CC5)CC4)cc3F)ncc2C(F)(F)F)C1 (stereo partly shown),binding,,competition with immobilised ligand,1 µM,remaining binding,94%
CC#CC(=O)N1CCC[C@H]1c1nc(-c2ccc(C(=O)Nc3ccccn3)cc2)c2c(N)nccn12,enzyme activity,inhibitor,,1 µM,inhibition,12%
COc1ccc2oc(-c3ccc4nc(N)oc4c3)c/c(=N\c3ccccc3NC(=O)CCN)c2c1,binding,,,1 µM,remaining binding,95%
